Laboratory results reported in ChEMBL document CHEMBL1133729, “Design, synthesis, and structure-activity relationships of phthalimide-phenylpiperazines: a novel series of potent and selective alpha(1)(a)-adrenergic receptor antagonists” (J Med Chem, 2000).

What was measured:
[1] = biological target: T1, 5-hydroxytryptamine receptor 1A (Homo sapiens) (UniProt P08908); experiment: Compound at 1 uM was tested for the inhibition of radioligand [3H]8-OH-DPAT binding to recombinant human 5-hydroxytryptamine 1A receptor
T1 sequence (whole entry): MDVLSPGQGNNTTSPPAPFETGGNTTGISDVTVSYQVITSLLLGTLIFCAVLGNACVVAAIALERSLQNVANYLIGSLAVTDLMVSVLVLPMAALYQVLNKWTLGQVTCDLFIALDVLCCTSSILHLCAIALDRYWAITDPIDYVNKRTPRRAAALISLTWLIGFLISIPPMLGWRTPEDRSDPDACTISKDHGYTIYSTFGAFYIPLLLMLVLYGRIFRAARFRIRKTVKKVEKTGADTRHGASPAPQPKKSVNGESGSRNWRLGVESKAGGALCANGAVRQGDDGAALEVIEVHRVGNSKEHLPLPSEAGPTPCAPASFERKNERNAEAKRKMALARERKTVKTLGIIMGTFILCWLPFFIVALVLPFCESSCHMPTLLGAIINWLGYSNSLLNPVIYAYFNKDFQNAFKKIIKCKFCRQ

[2] = biological target: T2, Alpha-1B adrenergic receptor (Homo sapiens, UniProt P35368); experiment: Binding affinity towards cloned human alpha-1B adrenergic receptor was determined using [125]-HEAT as radioligand
T2 sequence (P35368 whole entry): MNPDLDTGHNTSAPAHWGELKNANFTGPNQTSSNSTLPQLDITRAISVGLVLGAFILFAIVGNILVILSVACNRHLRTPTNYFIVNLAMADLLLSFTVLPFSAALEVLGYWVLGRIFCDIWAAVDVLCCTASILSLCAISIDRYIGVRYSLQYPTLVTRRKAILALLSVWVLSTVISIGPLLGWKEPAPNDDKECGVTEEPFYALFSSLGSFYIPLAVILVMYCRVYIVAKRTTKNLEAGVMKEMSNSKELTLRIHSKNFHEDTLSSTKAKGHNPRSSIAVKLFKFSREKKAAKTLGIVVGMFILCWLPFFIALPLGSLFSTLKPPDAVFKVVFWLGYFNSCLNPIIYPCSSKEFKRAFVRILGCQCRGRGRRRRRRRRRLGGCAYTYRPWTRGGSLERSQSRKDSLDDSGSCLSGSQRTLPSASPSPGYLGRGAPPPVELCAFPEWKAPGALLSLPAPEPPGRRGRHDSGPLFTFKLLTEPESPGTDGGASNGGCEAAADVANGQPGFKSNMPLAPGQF
Summary of the method: (§1)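 Human α1a, α1b and α1d cDNAs transiently expressed in COS-1 cells (DEAE-dextran); membranes harvested 72 h post-transfection. Competition versus 50 pM [125I]HEAT (final), 0.1 pM–10 μM test compound in half-log steps, in TNE buffer pH 7.4. Membrane protein 0.1 μg (α1a, α1b) or 2.6 μg (α1d); 1 h at 25 °C. Filtration, scintillation counting; Ki = IC50/(1 + [L]/Kd). Ratios are subtype Ki over α1a Ki.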

[3] = biological target: Adrenergic receptors; alpha-1 A & B (Homo sapiens) (UniProt P35348+P35368); experiment: Ratio of binding affinity towards Alpha1b to Alpha-1A; format: protein assay; summary of the method: as §1
[4] = biological target: D(2) dopamine receptor (Homo sapiens, UniProt P14416); experiment: Compound at 1 uM was tested for the inhibition of radioligand [3H]spiperone binding to recombinant human Dopamine receptor D2L
D(2) dopamine receptor, sequence (P14416 whole entry): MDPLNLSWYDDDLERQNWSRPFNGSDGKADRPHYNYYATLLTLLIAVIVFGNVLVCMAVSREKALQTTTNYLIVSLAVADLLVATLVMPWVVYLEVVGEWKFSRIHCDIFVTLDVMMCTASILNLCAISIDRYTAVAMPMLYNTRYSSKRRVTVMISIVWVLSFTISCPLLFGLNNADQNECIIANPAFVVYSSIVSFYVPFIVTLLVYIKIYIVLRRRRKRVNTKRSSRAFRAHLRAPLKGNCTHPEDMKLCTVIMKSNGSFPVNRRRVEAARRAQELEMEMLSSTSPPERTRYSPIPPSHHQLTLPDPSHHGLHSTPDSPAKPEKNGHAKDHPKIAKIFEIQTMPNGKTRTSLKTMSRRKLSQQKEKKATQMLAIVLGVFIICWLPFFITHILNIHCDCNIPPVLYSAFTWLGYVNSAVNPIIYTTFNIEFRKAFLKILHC
Summary of the method: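 D2L (human, CHO-expressed) membranes; [3H]spiperone, 25 °C, 120 min; pH 7.4 Tris-HCl/NaCl/EDTA; nonspecific with 10 μM haloperidol. Compound at 1 μM, percent inhibition in duplicate; filtration, scintillation counting.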

[5] = biological target: T3, Alpha-2B adrenergic receptor (Rattus norvegicus) (UniProt P19328); experiment: Compound at 1 uM was tested for the inhibition of radioligand [3H]yohimbine binding to rat alpha-2B adrenergic receptor
T3 sequence (whole entry): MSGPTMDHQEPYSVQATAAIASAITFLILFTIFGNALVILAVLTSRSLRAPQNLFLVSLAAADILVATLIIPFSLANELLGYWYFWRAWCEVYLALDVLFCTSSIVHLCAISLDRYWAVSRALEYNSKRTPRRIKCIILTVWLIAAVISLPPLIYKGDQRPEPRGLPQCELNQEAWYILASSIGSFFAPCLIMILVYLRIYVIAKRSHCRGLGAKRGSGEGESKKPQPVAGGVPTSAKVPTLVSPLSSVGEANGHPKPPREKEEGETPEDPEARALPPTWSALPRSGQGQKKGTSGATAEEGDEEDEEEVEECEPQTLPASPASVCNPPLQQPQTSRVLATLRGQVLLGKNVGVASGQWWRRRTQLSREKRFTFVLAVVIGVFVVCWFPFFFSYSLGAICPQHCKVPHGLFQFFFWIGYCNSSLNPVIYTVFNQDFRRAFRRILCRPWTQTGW
Summary of the method: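 Rat kidney cortical membranes; [3H]yohimbine, 25 °C for 30 min, pH 7.4 Tris-HCl/NaCl/EDTA; 10 μM phentolamine for nonspecific binding. Percent inhibition at 1 μM compound, in duplicate; filtration, scintillation counting.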

[6] = biological target: T4, D(4) dopamine receptor (Homo sapiens) (UniProt P21917); experiment: Compound at 1 uM was tested for the inhibition of radioligand [3H]spiperone binding to recombinant human Dopamine receptor D4.7
T4 sequence (whole entry): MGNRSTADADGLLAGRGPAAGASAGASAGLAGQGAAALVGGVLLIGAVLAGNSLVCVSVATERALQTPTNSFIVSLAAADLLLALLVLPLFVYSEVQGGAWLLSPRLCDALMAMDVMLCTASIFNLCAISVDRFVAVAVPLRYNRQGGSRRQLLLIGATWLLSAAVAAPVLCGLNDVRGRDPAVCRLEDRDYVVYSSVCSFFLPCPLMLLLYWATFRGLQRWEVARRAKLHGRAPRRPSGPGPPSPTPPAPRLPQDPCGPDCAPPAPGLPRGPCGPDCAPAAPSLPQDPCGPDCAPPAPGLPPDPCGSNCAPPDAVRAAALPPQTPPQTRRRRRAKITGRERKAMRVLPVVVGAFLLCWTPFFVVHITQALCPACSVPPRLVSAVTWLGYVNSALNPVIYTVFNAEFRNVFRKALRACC
Summary of the method: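 Recombinant human D4.7 in CHO cell membranes; [3H]spiperone for 120 min at 25 °C, pH 7.4 Tris-HCl/NaCl/EDTA; haloperidol (10 μM) for nonspecific binding. Compound at 1 μM, percent inhibition determined in duplicate; filtration, scintillation counting.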

[7] = biological target: 5-hydroxytryptamine receptor 7 (Homo sapiens, UniProt P34969); experiment: Compound at 1 uM was tested for the inhibition of radioligand [3H]LSD binding to recombinant human 5-hydroxytryptamine 7 receptor
5-hydroxytryptamine receptor 7, sequence (P34969 whole entry): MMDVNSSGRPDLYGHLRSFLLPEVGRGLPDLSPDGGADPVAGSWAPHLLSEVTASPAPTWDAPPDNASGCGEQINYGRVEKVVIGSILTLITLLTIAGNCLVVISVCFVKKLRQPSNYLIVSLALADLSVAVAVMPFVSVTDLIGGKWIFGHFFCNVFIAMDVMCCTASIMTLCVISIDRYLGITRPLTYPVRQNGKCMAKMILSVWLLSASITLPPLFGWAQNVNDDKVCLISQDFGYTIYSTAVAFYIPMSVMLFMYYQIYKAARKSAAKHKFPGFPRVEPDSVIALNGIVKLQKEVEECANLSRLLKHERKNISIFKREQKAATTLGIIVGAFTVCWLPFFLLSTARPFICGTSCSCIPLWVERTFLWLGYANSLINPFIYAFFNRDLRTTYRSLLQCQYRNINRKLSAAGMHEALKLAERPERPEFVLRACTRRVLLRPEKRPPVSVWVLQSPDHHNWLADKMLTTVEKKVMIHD
Summary of the method: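 Human 5-HT7 expressed in CHO cells; [3H]LSD, 120 min at 37 °C, pH 7.4 Tris-HCl/NaCl/EDTA; 5 μM 5-HT for nonspecific binding. Compound at 1 μM, duplicate determinations of percent inhibition; filtration, scintillation counting.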

SMILES	inhibition [1] [%]	Ki [2] [nM]	Ratio [3]	inhibition [4] [%]	inhibition [5] [%]	inhibition [6] [%]	inhibition [7] [%]
CC(C)Oc1ccccc1N1CCN(C[C@@H](O)CNC(=O)c2ccc3c(c2)C(=O)N(c2ccc(N(C)C)cc2)C3=O)CC1	92	> 2000	> 6060	71	73	50	95
Cc1ccc(N2C(=O)c3ccc(C(=O)NC[C@H](O)CN4CCN(c5ccccc5OC(C)C)CC4)cc3C2=O)cc1	92	> 1650	> 5690	68	75	–	90
CC(C)Oc1ccccc1N1CCN(C[C@@H](O)CNC(=O)c2ccc3c(c2)C(=O)N(c2cccc(F)c2)C3=O)CC1	98	> 2000	> 1960	55	70	43	95
CC(C)Oc1ccccc1N1CCN(CCCNC(=O)c2ccc3c(c2)C(=O)N(c2cccc(F)c2)C3=O)CC1	95	482	1180	89	78	69	92

Results, then the compound that gave them:

inhibition [1] [%]	Ki [2] [nM]	Ratio [3]	inhibition [4] [%]	inhibition [5] [%]	inhibition [6] [%]	inhibition [7] [%]	SMILES
90	> 2000	> 12500	83	66	20	95	Cc1ccc(N2C(=O)c3ccc(C(=O)NCCCN4CCN(c5ccccc5OC(C)C)CC4)cc3C2=O)cc1
115	1.92	–	53	86	21	74	CCOc1ccccc1OCCN[C@H](C)Cc1ccc(OC)c(S(N)(=O)=O)c1 [TAMSULOSIN]
104	361	3280	83	79	32	92	COc1ccc(N2C(=O)c3ccc(C(=O)NCCCN4CCN(c5ccccc5OC(C)C)CC4)cc3C2=O)cc1
